Source: PMC10213863 (Cell Reports Medicine, 2023)
Where two headings read alike, the source gives them in different places.

Legend:
[1] = molecular target: NOD1 (Homo sapiens, UniProt Q9Y239); test: Ramos Blue reporter B cell line, Tri-DAP stimulation; format: cell-based; conditions: Ramos cells; up to 10 μM; n = 4, data not shown
In short: (§1)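 Ramos Blue B reporter cells were pre-treated 30 min at 37°C, 5% CO2 with increasing concentrations of test compound or 0.25% v/v DMSO. They were then stimulated with the respective agonist, and reporter activity was read.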

[2] = molecular target: T1, TLR7 (Mus musculus, UniProt P58681); format: in vivo; conditions: mice; single oral dose 5 mg/kg
T1 sequence (P58681 27-1050): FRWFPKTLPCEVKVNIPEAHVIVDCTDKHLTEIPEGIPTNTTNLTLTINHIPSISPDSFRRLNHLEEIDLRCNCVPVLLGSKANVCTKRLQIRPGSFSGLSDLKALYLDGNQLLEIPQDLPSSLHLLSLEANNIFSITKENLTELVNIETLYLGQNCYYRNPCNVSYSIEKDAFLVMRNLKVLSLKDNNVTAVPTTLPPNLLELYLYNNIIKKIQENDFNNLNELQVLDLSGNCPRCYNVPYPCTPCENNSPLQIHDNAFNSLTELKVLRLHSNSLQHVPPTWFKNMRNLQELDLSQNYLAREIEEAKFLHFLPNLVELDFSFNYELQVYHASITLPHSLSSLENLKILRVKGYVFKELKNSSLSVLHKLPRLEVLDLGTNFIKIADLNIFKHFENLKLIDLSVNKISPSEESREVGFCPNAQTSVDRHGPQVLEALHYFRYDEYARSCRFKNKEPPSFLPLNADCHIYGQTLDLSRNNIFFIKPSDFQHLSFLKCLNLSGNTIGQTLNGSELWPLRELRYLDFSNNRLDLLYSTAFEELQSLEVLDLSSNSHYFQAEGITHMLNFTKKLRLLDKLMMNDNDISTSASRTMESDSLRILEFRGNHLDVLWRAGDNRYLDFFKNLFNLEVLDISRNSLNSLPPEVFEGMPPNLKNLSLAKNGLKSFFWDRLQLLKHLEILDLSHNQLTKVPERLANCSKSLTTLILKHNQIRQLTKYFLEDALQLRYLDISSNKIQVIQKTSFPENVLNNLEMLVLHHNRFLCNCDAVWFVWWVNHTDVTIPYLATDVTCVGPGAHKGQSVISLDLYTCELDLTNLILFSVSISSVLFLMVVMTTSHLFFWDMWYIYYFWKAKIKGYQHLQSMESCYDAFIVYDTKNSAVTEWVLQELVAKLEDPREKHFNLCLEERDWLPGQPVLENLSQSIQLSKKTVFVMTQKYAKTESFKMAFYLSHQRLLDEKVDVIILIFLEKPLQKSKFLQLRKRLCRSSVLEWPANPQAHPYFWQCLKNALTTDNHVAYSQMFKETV

[3] = molecular target: T2, TLR7 (Homo sapiens, UniProt Q9NYK1); test: Ramos Blue NF-κB/AP-1 reporter B cell line, TLR7 stimulation; format: cell-based; conditions: Ramos cells, mean ± SD
T2 sequence (Q9NYK1 27-1049): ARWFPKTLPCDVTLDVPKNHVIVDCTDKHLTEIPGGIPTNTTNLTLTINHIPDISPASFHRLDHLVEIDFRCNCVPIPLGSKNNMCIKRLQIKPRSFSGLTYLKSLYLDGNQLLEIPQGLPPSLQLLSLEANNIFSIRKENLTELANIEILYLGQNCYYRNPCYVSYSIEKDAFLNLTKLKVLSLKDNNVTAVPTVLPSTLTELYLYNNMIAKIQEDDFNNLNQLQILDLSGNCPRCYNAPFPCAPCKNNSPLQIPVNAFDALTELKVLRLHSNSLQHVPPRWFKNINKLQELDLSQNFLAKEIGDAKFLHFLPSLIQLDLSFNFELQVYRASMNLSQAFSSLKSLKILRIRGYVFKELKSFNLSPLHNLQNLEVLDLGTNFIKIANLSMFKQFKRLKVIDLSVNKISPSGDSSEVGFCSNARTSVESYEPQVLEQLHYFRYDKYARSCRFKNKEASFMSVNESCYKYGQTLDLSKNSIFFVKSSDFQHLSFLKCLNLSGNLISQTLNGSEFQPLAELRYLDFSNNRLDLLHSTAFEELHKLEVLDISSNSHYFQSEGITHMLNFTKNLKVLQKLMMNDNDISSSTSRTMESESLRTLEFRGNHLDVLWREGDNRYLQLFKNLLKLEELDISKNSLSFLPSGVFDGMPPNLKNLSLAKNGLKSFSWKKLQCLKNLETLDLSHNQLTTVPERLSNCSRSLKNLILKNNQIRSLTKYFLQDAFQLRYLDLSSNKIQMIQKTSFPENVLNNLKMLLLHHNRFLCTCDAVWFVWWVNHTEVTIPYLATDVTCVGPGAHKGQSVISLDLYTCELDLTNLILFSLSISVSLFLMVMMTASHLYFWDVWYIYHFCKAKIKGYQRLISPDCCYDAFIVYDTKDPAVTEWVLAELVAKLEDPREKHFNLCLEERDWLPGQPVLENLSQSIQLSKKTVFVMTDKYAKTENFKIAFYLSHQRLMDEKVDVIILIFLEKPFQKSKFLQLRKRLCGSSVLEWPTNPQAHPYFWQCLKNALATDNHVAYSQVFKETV
In short: as §1

Chain of NOD1 (Q9Y239 whole entry): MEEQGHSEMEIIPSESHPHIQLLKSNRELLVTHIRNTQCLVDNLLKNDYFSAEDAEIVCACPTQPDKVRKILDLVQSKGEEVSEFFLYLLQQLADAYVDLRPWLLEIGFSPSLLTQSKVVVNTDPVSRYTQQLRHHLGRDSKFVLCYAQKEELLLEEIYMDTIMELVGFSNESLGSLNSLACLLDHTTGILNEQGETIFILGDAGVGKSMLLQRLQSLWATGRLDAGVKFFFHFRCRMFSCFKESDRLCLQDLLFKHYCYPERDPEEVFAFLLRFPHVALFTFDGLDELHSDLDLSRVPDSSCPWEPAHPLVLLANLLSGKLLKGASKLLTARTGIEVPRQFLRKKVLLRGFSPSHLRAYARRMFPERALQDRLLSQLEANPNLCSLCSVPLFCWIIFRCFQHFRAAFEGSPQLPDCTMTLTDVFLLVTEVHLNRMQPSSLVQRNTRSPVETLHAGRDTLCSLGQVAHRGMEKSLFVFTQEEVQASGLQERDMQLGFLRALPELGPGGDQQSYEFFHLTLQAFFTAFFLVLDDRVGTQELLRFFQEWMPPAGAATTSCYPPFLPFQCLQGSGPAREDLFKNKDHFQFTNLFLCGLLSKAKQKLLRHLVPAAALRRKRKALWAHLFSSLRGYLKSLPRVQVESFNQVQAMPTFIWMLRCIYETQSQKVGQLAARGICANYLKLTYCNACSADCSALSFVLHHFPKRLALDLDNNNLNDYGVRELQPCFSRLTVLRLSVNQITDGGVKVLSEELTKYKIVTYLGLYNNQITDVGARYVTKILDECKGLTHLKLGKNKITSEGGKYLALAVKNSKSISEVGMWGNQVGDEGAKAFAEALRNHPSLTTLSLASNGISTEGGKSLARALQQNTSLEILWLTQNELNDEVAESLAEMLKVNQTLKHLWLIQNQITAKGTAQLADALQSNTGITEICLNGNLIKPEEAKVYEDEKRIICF

**Q.** How did the “interference with NOD1-driven activity” value [1] turn out when `Cc1cc(N2CCc3c(c(C)nn3CC34CCC(NC(=O)[C@@H]5COCCN5)(CC3)CC4)C2)c2cnn(C)c2n1` [MHV370, (S)-N-(4-((5-(1,6-dimethyl-1H-pyrazolo[3,4-b]pyridin-4-yl)-3-methyl-4,5,6,7-tetrahydro-1H-pyrazolo[4,3-c]pyridin-1-yl)methyl)bicyclo[2.2.2]octan-1-yl)morpholine-3-carboxamide] was run?
**A.** did not interfere

**Q.** And the “CD69 expression on B cells, ex vivo R848 stimulation of blood” value [2]?
**A.** marked inhibition of CD69 expression over a period of 8 h

**Q.** What about the IC50 ([3]; IC50, CL307-driven reporter gene activity, CL307) of the same compound?
**A.** 15 ± 10 nM

**Q.** And the IC50 ([3]; read-out: IC50, R848-driven reporter gene activity, R848)?
**A.** 7 ± 0.1 nM
